Active and inactive are the calls of the source. The rule behind the calls is not given here.
Assays:
[1] = molecular target: T1, Non-receptor tyrosine-protein kinase TNK1 (Homo sapiens) (UniProt Q13470); experiment: Inhibition of recombinant TNK1 (unknown origin) expressed in HEK293 cells at 0.08 to 10 uM incubated for 15 mins in presence of 32P-gamma-ATP; type: cell-based; settings: dose 0.08-10 µM
T1 sequence (whole entry): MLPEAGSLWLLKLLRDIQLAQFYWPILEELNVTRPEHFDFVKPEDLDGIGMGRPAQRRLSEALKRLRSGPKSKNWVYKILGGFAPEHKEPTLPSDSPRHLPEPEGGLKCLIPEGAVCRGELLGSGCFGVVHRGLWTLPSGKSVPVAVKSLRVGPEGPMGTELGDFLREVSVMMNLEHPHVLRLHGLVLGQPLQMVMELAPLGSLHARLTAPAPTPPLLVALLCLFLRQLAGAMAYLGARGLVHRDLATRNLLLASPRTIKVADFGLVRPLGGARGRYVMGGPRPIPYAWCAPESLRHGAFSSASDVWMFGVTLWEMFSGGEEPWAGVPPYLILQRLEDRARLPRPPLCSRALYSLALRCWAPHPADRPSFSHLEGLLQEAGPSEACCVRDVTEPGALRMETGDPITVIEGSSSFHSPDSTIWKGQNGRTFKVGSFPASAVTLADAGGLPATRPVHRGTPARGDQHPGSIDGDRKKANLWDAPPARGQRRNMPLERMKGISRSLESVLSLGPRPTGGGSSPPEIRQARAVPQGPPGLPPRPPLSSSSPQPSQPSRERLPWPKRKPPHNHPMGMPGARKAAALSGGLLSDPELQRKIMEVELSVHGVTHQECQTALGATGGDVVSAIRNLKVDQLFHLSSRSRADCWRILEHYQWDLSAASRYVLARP

[2] = Toxicity in C57Bl/6 mouse assessed as effect on albumin level at 50 mg/kg, ip for 14 days (reference value: 3 g/dl); type: organism-based; settings: in vivo, 336 h, time 14 day
[3] = Volume of distribution at steady state in Sprague-Dawley rat at 1 mg/kg, iv measured up to 8 hrs by LC-MS/MS analysis; type: ADME, organism-based; settings: in vivo, read-out: Vdss
[4] = molecular target: Tyrosine-protein kinase receptor UFO (Homo sapiens) (UniProt P30530); experiment: Inhibition of AXL in human HeLa cells lysate at 2 uM pre incubated for 15 mins followed by ADP acyl phosphate probe addition and measured after 10 mins by LC-MS/MS analysis relative to control; type: subcellular; settings: time 25.0 min
Chain of Tyrosine-protein kinase receptor UFO (Homo sapiens) (P30530 whole entry, the tested form may be a part): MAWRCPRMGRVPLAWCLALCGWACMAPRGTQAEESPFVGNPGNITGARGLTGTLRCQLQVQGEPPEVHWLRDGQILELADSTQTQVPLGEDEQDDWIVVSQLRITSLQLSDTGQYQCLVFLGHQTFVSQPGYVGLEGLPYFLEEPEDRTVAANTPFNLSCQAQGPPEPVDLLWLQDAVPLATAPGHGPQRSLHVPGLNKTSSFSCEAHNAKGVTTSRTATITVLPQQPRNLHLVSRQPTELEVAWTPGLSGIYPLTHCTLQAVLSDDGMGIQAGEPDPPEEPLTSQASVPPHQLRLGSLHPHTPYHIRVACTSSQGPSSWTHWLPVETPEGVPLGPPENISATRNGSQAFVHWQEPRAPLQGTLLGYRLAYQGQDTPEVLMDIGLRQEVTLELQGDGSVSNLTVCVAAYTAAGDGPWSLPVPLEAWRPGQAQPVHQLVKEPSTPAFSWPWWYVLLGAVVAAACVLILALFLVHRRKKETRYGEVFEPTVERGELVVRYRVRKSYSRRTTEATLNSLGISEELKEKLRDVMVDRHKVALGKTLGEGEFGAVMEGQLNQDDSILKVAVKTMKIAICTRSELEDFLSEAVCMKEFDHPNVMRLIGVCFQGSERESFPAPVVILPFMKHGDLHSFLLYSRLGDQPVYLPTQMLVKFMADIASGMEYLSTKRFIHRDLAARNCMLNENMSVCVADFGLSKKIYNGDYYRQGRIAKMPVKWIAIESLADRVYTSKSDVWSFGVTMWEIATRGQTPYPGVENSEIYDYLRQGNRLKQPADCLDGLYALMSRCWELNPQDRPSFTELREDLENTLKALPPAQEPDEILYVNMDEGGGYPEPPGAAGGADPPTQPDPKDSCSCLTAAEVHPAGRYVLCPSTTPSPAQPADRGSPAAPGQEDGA
Method in brief: (§1)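 KiNativ-type profiling in HeLa lysate (5 mg/mL total protein). Lysate preincubated 15 min with inhibitor at 50, 10, 2, 0.8 or 0 μM, then ATP or ADP acylphosphate probe added (5 μM final) for 10 min. Reaction stopped with urea and analysed by targeted MS, using up to four fragment ions per kinase peptide-probe conjugate. % inhibition calculated against untreated lysate. Duplicate reactions.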

[5] = molecular target: Cyclin-dependent kinase 2 (Homo sapiens, UniProt P24941); experiment: Inhibition of CDK2 K1 site in human HeLa cells lysate pre incubated for 15 mins followed by ADP acyl phosphate probe addition and measured after 10 mins by LC-MS/MS analysis; type: subcellular
Method in brief: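 KiNativ profiling in HeLa lysate (5 mg/mL total protein). Lysate incubated 15 min with inhibitor at 50, 10, 2, 0.8 or 0 μM. ATP or ADP acylphosphate probe then added (5 μM final) and reacted 10 min. Reaction stopped with urea and analysed by targeted MS, using up to four fragment ions per kinase peptide-probe conjugate. % inhibition taken against untreated lysate. Run in duplicate.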

[6] = molecular target: Serine-protein kinase ATM (Homo sapiens, UniProt Q13315); experiment: Inhibition of ATM in human HeLa cells lysate pre incubated for 15 mins followed by ADP acyl phosphate probe addition and measured after 10 mins by LC-MS/MS analysis; type: subcellular; method in brief: as §1
[7] = molecular target: Calcium/calmodulin-dependent protein kinase type 1D (Homo sapiens, UniProt Q8IU85); experiment: Inhibition of CAMK1d in human HeLa cells lysate at 50 uM pre incubated for 15 mins followed by ADP acyl phosphate probe addition and measured after 10 mins by LC-MS/MS analysis relative to control; type: subcellular; settings: time 25.0 min; method in brief: as §1
Chain of Calcium/calmodulin-dependent protein kinase type 1D (Q8IU85 whole entry, looked up): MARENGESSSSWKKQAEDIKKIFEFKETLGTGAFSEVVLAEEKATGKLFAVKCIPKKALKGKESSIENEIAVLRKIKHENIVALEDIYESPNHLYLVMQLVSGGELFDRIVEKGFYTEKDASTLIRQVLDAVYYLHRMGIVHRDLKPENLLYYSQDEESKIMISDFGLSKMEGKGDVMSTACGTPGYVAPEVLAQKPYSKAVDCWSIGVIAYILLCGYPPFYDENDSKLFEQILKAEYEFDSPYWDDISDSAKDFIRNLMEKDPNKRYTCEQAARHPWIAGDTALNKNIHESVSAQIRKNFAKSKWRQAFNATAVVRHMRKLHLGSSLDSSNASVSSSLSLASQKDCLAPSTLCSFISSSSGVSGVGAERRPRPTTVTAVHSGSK

[8] = molecular target: Serine/threonine-protein kinase Nek8 (Homo sapiens) (UniProt Q86SG6); experiment: Inhibition of NEK8 in human HeLa cells lysate at 2 uM pre incubated for 15 mins followed by ADP acyl phosphate probe addition and measured after 10 mins by LC-MS/MS analysis relative to control; type: subcellular; settings: time 25.0 min
Chain of Serine/threonine-protein kinase Nek8 (Homo sapiens) (Q86SG6 whole entry, the tested form may be a part): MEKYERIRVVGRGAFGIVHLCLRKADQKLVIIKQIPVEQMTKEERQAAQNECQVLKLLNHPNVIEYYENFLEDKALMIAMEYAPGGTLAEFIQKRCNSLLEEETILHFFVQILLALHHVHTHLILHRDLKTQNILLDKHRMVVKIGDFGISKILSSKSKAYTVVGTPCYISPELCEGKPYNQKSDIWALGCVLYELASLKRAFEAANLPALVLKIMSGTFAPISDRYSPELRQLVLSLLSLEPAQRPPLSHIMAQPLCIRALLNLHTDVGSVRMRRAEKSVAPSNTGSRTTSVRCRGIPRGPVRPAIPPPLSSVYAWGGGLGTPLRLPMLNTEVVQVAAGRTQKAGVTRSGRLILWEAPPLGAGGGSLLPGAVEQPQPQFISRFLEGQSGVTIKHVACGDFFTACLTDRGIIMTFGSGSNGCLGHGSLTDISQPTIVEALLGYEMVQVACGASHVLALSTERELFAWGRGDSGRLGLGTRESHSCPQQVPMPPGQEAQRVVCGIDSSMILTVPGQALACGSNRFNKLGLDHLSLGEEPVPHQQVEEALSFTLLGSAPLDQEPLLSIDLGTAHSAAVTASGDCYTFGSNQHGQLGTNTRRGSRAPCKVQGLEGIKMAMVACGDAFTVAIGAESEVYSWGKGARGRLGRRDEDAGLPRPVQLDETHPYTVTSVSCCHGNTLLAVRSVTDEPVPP

[9] = molecular target: Ribosomal protein S6 kinase alpha-5 (Homo sapiens, UniProt O75582); experiment: Inhibition of MSK1 domain 1 in human HeLa cells lysate at 50 uM pre incubated for 15 mins followed by ATP acyl phosphate probe addition and measured after 10 mins by LC-MS/MS analysis relative to control; type: subcellular; settings: time 25.0 min
Chain of Ribosomal protein S6 kinase alpha-5 (O75582 whole entry, looked up, the tested form may be a part): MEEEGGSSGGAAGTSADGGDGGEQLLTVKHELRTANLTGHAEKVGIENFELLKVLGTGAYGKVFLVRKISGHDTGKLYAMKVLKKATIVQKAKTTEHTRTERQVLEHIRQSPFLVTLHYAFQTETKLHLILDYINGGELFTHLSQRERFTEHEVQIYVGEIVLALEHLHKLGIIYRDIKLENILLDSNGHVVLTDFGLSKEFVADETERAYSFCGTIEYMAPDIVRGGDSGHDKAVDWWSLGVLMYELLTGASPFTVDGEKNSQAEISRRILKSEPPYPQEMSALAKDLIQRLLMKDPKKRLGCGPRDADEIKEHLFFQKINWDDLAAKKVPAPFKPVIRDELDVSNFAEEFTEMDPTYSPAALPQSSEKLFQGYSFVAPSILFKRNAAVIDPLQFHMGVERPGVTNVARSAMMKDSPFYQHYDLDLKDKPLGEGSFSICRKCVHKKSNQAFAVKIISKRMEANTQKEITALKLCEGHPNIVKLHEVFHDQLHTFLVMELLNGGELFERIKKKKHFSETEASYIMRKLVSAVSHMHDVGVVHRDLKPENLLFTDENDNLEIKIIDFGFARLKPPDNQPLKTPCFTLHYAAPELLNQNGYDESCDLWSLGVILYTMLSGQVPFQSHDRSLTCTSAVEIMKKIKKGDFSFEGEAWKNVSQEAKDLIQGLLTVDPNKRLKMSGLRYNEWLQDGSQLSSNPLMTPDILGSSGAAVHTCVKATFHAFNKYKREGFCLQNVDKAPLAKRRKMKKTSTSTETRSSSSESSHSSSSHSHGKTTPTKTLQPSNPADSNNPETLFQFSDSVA

[10] = molecular target: Tyrosine-protein kinase ABL (Homo sapiens, UniProt P00519+P42684); experiment: Inhibition of ABL1/2 in human HeLa cells lysate pre incubated for 15 mins followed by ATP acyl phosphate probe addition and measured after 10 mins by LC-MS/MS analysis; type: subcellular
Method in brief: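 HeLa cell lysates (5 mg/mL total protein) were preincubated with inhibitor at 0, 0.8, 2, 10 or 50 μM for 15 min. ATP or ADP acylphosphate probe was then added (5 μM final) for 10 min, and reactions were stopped with urea. Up to four fragment ions per kinase probe-peptide were quantified by targeted MS. % inhibition was taken relative to untreated lysate. Run in duplicate.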

RPS6KA1/RPS6KA2/RPS6KA3 = RPS6KA1/RPS6KA2/RPS6KA3 (Homo sapiens, UniProt P51812+Q15349+Q15418); experiment: Inhibition of RSK1/2/3 in human HeLa cells lysate at 50 uM pre incubated for 15 mins followed by ATP acyl phosphate probe addition and measured after 10 mins by LC-MS/MS analysis relative to control; type: subcellular; settings: time 25.0 min
Chain of RPS6KA1/RPS6KA2/RPS6KA3 (P51812 whole entry, looked up): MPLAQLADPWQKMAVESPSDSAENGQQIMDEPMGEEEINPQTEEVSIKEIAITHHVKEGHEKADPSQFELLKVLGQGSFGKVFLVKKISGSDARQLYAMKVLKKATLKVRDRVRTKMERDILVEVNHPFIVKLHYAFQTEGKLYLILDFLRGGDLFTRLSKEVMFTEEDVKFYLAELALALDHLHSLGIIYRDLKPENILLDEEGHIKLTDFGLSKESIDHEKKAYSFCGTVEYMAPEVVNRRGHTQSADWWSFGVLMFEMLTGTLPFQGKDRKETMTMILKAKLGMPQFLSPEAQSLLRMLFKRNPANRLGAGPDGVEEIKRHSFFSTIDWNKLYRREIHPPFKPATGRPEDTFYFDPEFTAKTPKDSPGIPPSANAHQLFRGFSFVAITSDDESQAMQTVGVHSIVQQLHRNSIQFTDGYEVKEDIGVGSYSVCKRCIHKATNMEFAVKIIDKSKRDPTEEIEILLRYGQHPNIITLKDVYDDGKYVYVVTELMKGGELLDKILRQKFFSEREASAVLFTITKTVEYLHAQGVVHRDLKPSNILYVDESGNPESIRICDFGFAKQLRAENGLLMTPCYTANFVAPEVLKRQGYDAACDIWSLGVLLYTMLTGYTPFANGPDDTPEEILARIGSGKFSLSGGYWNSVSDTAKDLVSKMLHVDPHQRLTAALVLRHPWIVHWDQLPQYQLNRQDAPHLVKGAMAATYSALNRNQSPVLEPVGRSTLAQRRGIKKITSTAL
Chain of RPS6KA1/RPS6KA2/RPS6KA3 (Q15349 whole entry, looked up): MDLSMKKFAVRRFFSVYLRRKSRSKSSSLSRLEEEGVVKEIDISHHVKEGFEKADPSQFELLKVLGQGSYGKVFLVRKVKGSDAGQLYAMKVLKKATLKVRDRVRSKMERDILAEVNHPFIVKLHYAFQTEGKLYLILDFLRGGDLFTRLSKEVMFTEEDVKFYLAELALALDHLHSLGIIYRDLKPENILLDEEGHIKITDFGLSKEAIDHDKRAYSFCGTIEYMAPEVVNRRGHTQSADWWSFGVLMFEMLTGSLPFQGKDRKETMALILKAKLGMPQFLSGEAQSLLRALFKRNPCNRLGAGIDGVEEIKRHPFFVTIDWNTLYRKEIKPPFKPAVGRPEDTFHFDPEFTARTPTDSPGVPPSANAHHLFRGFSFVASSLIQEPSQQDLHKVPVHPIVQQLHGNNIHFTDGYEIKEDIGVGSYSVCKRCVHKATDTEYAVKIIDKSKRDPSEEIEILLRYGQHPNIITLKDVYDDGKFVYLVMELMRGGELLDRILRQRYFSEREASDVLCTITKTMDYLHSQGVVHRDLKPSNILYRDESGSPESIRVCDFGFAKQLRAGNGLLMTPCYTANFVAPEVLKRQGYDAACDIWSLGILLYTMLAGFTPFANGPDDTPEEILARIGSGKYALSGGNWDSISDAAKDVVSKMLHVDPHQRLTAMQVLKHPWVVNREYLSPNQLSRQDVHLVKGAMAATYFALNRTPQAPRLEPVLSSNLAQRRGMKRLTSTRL
Chain of RPS6KA1/RPS6KA2/RPS6KA3 (Q15418 whole entry, looked up): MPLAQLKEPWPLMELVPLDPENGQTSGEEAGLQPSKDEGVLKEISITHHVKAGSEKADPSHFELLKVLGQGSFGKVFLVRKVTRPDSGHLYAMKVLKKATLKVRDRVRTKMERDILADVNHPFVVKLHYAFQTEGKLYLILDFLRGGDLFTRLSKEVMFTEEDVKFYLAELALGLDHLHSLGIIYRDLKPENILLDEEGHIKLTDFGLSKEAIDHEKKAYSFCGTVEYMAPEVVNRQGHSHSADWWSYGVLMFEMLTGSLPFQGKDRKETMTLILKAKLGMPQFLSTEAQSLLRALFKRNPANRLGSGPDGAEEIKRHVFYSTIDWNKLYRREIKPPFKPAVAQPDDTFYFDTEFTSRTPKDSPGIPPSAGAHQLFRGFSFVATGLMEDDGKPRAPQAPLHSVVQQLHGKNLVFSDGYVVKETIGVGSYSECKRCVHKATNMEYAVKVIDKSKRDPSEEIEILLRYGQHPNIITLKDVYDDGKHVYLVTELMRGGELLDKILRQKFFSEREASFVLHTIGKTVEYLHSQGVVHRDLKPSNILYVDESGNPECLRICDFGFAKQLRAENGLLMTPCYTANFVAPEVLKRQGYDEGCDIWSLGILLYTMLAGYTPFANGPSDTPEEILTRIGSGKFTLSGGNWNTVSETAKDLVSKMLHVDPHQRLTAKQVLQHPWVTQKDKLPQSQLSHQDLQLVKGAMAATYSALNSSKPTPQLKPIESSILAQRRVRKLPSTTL

[11] = AUCinfinity in Sprague-Dawley rat at 1 mg/kg, iv measured up to 8 hrs by LC-MS/MS analysis; type: ADME, organism-based; settings: in vivo
Method in brief: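 Sprague-Dawley rats given one intravenous dose or one oral dose of 2 mg/kg. Plasma drug concentrations were followed over time, with samples taken out to 8 hr after dosing. PK parameters (clearance, volume of distribution, half-life, oral bioavailability, Cmax) were calculated from these concentration–time data.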

In the case of CCOc1cc(N2CCC(O)CC2)ccc1Nc1ncc2c(n1)N(C)c1ccccc1C(=O)N2C, the inhibition [1] is reported as “Active”, the Activity [2] is reported as 3.3 g/dL and the Vd [3] is reported as 3.4 L/kg. The inhibition [4] was 13.1%, the IC50 [5] was > 50 µM and the IC50 [6] was > 50 µM. The inhibition [7] was -1.9%, the inhibition [8] was 30.2% and the inhibition [9] was 4.6%. The IC50 [10] was > 50 µM, the inhibition (RPS6KA1/RPS6KA2/RPS6KA3) was 0.9% and the AUC(0-inf) [11] was 1.39 µM·h.

Source: ChEMBL document CHEMBL5661979, “Pharmacological inhibition of BMK1 suppresses tumor growth through promyelocytic leukemia protein” (Cancer Cell, 2010)
